Reference: ChEMBL document CHEMBL1148762, “Lysosome and HER3 (ErbB3) selective anticancer agent kahalalide F: semisynthetic modifications and antifungal lead-exploration studies” (J Med Chem, 2007)
Values after ≈ are worked out from the molar mass of the structure shown.

Columns and labels:
Candida albicans = experiment: Antimicrobial activity against Candida albicans ATCC 90028; type: functional, organism-based
Cryptococcus neoformans = experiment: Antimicrobial activity against Cryptococcus neoformans ATCC 90113; type: functional, organism-based
[1] = test system: Mycobacterium tuberculosis; experiment: Antibacterial activity against Mycobacterium tuberculosis H37Rv at 16 ug/mL by micro plate alamar blue assay; type: functional
In short: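 M. tuberculosis H37Rv ATCC 27294 grown in BACTEC 12B medium; microplate Alamar blue assay (MABA). Primary screen at a single concentration of 16 µg/mL, read as percent inhibition.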

Aspergillus fumigatus = experiment: Antimicrobial activity against Aspergillus fumigatus ATCC 90906; type: functional, organism-based
[2] = test system: Mycobacterium intracellulare; experiment: Antimicrobial activity against Mycobacterium intracellular ATCC 23068; type: functional, organism-based
Fusarium proliferatum [3] = experiment: Antimicrobial activity against Fusarium proliferatum at 0.3 uM after 48 hrs by microtiter assay; type: functional
In short: (§1)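 96-well microdilution broth assay with conidia (3 × 10^5 conidia/mL, harvested from 7-day PDA cultures and filtered) against F. oxysporum, F. proliferatum and F. solani at 0.3, 3 and 30 µM. Plates were held at 24 ± 1 °C under a 12 h photoperiod. Growth was read at 620 nm at 24, 48 and 72 h and reported as percent inhibition from mean absorbance with standard error.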

Fusarium oxysporum [4] = experiment: Antimicrobial activity against Fusarium oxysporum at 30 uM after 72 hrs by microtiter assay; type: functional; in short: as §1
Fusarium oxysporum [5] = experiment: Antimicrobial activity against Fusarium oxysporum at 0.3 uM after 48 hrs by microtiter assay; type: functional; in short: as §1
Fusarium proliferatum [6] = experiment: Antimicrobial activity against Fusarium proliferatum at 30 uM after 48 hrs by microtiter assay; type: functional; in short: as §1
Fusarium solani [7] = experiment: Antimicrobial activity against Fusarium solani at 0.3 uM after 48 hrs by microtiter assay; type: functional; in short: as §1
Fusarium solani [8] = experiment: Antimicrobial activity against Fusarium solani at 30 uM after 48 hrs by microtiter assay; type: functional; in short: as §1
Fusarium solani [9] = experiment: Antimicrobial activity against Fusarium solani at 30 uM after 72 hrs by microtiter assay; type: functional; in short: as §1
Fusarium oxysporum [10] = experiment: Antimicrobial activity against Fusarium oxysporum at 3 uM after 48 hrs by microtiter assay; type: functional; in short: as §1
Fusarium solani [11] = experiment: Antimicrobial activity against Fusarium solani at 3 uM after 48 hrs by microtiter assay; type: functional; in short: as §1
Fusarium proliferatum [12] = experiment: Antimicrobial activity against Fusarium proliferatum at 3 uM after 72 hrs by microtiter assay; type: functional; in short: as §1
Fusarium proliferatum [13] = experiment: Antimicrobial activity against Fusarium proliferatum at 30 uM after 72 hrs by microtiter assay; type: functional; in short: as §1
Fusarium oxysporum [14] = experiment: Antimicrobial activity against Fusarium oxysporum at 0.3 uM after 72 hrs by microtiter assay; type: functional; in short: as §1
Fusarium oxysporum [15] = experiment: Antimicrobial activity against Fusarium oxysporum at 30 uM after 48 hrs by microtiter assay; type: functional; in short: as §1
Fusarium proliferatum [16] = experiment: Antimicrobial activity against Fusarium proliferatum at 3 uM after 48 hrs by microtiter assay; type: functional; in short: as §1
Fusarium solani [17] = experiment: Antimicrobial activity against Fusarium solani at 0.3 uM after 72 hrs by microtiter assay; type: functional; in short: as §1
Fusarium solani [18] = experiment: Antimicrobial activity against Fusarium solani at 3 uM after 72 hrs by microtiter assay; type: functional; in short: as §1
Fusarium proliferatum [19] = experiment: Antimicrobial activity against Fusarium proliferatum at 0.3 uM after 72 hrs by microtiter assay; type: functional; in short: as §1
Fusarium oxysporum [20] = experiment: Antimicrobial activity against Fusarium oxysporum at 3 uM after 72 hrs by microtiter assay; type: functional; in short: as §1

C/C=C(\NC(=O)[C@H](Cc1ccccc1)NC(=O)[C@H](NC(=O)[C@H](NC(=O)[C@H](NC(=O)[C@H](NC(=O)[C@H](CCCN)NC(=O)[C@H]1CCCN1C(=O)[C@H](NC(=O)[C@@H](NC(=O)[C@@H](NC(=O)[C@H](NC(=O)CCCC(C)C)C(C)C)[C@@H](C)O)C(C)C)C(C)C)[C@@H](C)CC)[C@@H](C)O)[C@@H](C)CC)C(C)C)C(=O)N[C@H](C(=O)O)C(C)C [KAHALALIDE G]
IC50 (Candida albicans): > 13.4 µM
IC50 (Cryptococcus neoformans): > 13.4 µM
inhibition at 16 µg/mL [1]: 29%
IC50 (Aspergillus fumigatus): > 13.4 µM
IC50 [2]: > 13.4 µM

C/C=C1\NC(=O)[C@H](Cc2ccccc2)NC(=O)[C@@H](C(C)C)NC(=O)[C@@H]([C@@H](C)CC)NC(=O)[C@H](NC(=O)[C@H](NC(=O)[C@H](CCCN)NC(=O)[C@H]2CCCN2C(=O)[C@H](NC(=O)[C@@H](NC(=O)[C@@H](NC(=O)[C@H](NC(=O)CCCC(C)C)C(C)C)C(C)=O)C(C)C)C(C)C)[C@@H](C)CC)[C@@H](C)OC(=O)[C@H](C(C)C)NC1=O [listing 1 of 2 here]
IC50 (Candida albicans): 12.4 µM
IC50 (Cryptococcus neoformans): 4.34 µM
IC50 (Aspergillus fumigatus): > 13.6 µM
IC50 [2]: > 20 µM

C/C=C1\NC(=O)[C@H](Cc2ccccc2)NC(=O)[C@@H](C(C)C)NC(=O)[C@@H]([C@@H](C)CC)NC(=O)[C@H](NC(=O)[C@H](NC(=O)[C@H](CCCN)NC(=O)[C@H]2CCCN2C(=O)[C@H](NC(=O)[C@@H](NC(=O)[C@@H](NC(=O)[C@H](NC(=O)CCCC(C)C)C(C)C)C(C)=O)C(C)C)C(C)C)[C@@H](C)CC)[C@@H](C)OC(=O)[C@H](C(C)C)NC1=O [listing 2 of 2 here]
inhibition at 0.3 µM (Fusarium proliferatum [3]): 1.8%
inhibition at 30 µM (Fusarium oxysporum [4]): 82.2%
inhibition at 0.3 µM (Fusarium oxysporum [5]): 1.8%
inhibition at 30 µM (Fusarium proliferatum [6]): 92.7%
MFC (Candida albicans): > 20 µM
MIC (Candida albicans): > 20 µM
inhibition at 0.3 µM (Fusarium solani [7]): 0%
inhibition at 30 µM (Fusarium solani [8]): 90.6%
inhibition at 30 µM (Fusarium solani [9]): 85.5%
inhibition at 3 µM (Fusarium oxysporum [10]): 1.8%
inhibition at 3 µM (Fusarium solani [11]): 0%
inhibition at 3 µM (Fusarium proliferatum [12]): 0%
MFC (Cryptococcus neoformans): 20 µM (≈ 29.5 µg/mL)
MIC (Cryptococcus neoformans): 10 µM (≈ 14.8 µg/mL)
inhibition at 30 µM (Fusarium proliferatum [13]): 73.2%
inhibition at 0.3 µM (Fusarium oxysporum [14]): 0%
inhibition at 30 µM (Fusarium oxysporum [15]): 91.9%
MFC (Aspergillus fumigatus): > 20 µM
MIC (Aspergillus fumigatus): > 20 µM
inhibition at 3 µM (Fusarium proliferatum [16]): 5%
MBC [2]: > 20 µM
MIC [2]: > 20 µM
inhibition at 0.3 µM (Fusarium solani [17]): 0%
inhibition at 3 µM (Fusarium solani [18]): 0%
inhibition at 0.3 µM (Fusarium proliferatum [19]): 0%
inhibition at 3 µM (Fusarium oxysporum [20]): 0%
